Screening results deposited in PubChem by several laboratories.
Most compounds without a hit are left out; they make up all but 3.4% or so of the library.
IMP-1 inhibitor: IMP-1 metallo-beta-lactamase inhibitors, primary screen, biochemical, epi-absorbance readout, Pseudomonas aeruginosa enzyme; purified IMP-1, nitrocefin hydrolysis, epi-absorbance fluorescence; inhibition, % at 5.6 µM; actives 0.45% (n = 290,000); AID 1556, 2009;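 active = inhibition above the mean plus 3 SD of all compounds in the same screening run, cut at about 4.5% in these data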;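 note: 0% = IMP-1 with DMSO and 100% = DMSO wells lacking enzyme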
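System: Purified recombinant IMP-1 metallo-beta-lactamase enzyme | Measured by: Fluorescence quenching readout, ex 480/em 530 nm | Replication: Singlicate | Incubation: 15 min preincubation plus 25 min reaction at 25 °C | Evaluation: Percent inhibition from optical density relative to buffer-blank wells | Benchmarks: DMSO with and without IMP-1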
MEKK3 PB1 HTS: modulators of MEKK3-MEK5 PB1 binding, primary screen, biochemical, wildtype MEKK3, multiplex bead flow cytometry, Alexa488-MEK5; binding response (% of control), % at 10 µM; bead-based flow cytometry, Alexa488-MEK5 binding to MEKK3; actives lie on both sides; 0 = blocked by unlabeled MEK5, 100 = vehicle; actives 1.4% (n = 290,000); AID 1529, 2009; Mitogen-activated protein kinase kinase kinase 3 (Homo sapiens), Q99759;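 active = binding response more than 3 SD above or below the average of its plate-row segment, actives on both sides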;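 note: Alexa488 bead fluorescence after subtracting the streptavidin-only scavenger bead signal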
Target sequence (Q99759 whole entry, looked up): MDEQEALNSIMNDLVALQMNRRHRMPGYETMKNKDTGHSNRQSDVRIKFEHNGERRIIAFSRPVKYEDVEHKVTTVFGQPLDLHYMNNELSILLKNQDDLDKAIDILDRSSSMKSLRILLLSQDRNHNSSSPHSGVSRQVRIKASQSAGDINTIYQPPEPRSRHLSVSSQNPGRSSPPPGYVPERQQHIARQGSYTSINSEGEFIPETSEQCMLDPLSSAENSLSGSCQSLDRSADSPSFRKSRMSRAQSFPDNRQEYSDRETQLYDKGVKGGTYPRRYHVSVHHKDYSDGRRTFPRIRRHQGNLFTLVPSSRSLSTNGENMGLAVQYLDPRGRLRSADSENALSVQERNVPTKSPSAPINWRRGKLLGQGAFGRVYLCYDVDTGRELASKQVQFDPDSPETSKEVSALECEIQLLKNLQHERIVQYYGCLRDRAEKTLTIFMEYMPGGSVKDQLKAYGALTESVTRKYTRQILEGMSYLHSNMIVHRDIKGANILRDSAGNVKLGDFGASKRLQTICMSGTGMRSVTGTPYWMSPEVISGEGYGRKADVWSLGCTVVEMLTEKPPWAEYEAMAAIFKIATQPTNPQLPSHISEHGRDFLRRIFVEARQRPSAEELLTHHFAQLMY
VIM-2 inh: VIM-2 metallo-beta-lactamase inhibitors, primary screen, biochemical, epi-absorbance readout, Pseudomonas aeruginosa enzyme; actives 0.89% (n = 290,000); inhibition, % at 5.6 µM; purified VIM-2, nitrocefin hydrolysis, epi-absorbance fluorescence;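 active = inhibition above the mean of all tested compounds plus 3 SD, cutoff set per screening run, cut at about 7.5% in these data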;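 note: red hydrolysis product quenches plate fluorescence so inhibitors raise well fluorescence; 0% = enzyme with DMSO and 100% = DMSO without enzyme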
MEKK2 WT-MEK5: modulators of MEK5 binding to wildtype MEKK2, primary screen, biochemical, multiplex bead flow cytometry, Alexa488-MEK5 | Mitogen-activated protein kinase kinase kinase 2 (Homo sapiens), Q9Y2U5 | Alexa488-MEK5 binding to MEKK2 WT; actives lie on both sides | binding response (% of control), % at 10 µM | actives 1.1% (n = 290,000) | AID 1531, 2009; in the data active = binding response below about 67% or above about 130%
MEKK2 mut-MEK5: MEK5 binding signal on mutant MEKK2 PB1, primary screen, biochemical, multiplex bead flow cytometry, Alexa488-MEK5; percent response, % at 10 µM; Alexa488-MEK5 binding to MEKK2 mutant; actives 0.35% (n = 290,000); in the data active = percent response above about 24%, passing the limit was not always enough
MEKK2wt confirm: modulators of MEK5 binding to wildtype MEKK2, confirmation, biochemical, single concentration, multiplex bead flow cytometry; actives 2.4% (n = 5,900); Alexa488-MEK5 binding to MEKK2 WT; actives lie on both sides; shares compounds with MEKK3 PB1 HTS; AID 1892, 2009; binding response (% of control), % at 10 µM; in the data active = binding response below about 16% or above about 210%; inactive = in between
MEKK2mut confirm: mutant MEKK2 PB1-MEK5 binding signal retest – biochemical, single concentration, multiplex bead flow cytometry, confirmation. shares compounds with MEKK3 PB1 HTS. Alexa488-MEK5 binding to MEKK2 mutant. percent response, % at 10 µM. actives 2% (n = 5,900); in the data active = percent response mostly above about 71%, no sharp cut-off; inactive = mostly below about 38%;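 note: higher means compound restores mutant binding toward wildtype level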
MEKK3-MEK5 inh: MEKK3 wild-type PB1 binding to MEK5, inhibitors, confirmation, biochemical, bead multiplex flow cytometry, single concentration, wildtype. actives 1.8% (n = 5,900). binding response (% of control), % at 10 µM. Alexa488-MEK5 binding to MEKK3; stronger effect = lower value. shares compounds with MEKK3 PB1 HTS;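 active = binding response below 72% of control, or above a set upper limit, though filed actives all read lower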;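 note: 100% = DMSO only wells and 0% = binding blocked by excess unlabeled MEK5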
* = called active by the depositor; . = not tested or not shown; ! = not confirmed by another sample; [ ] = remark or other dose.

SMILES	IMP-1 inhibitor	MEKK3 PB1 HTS	VIM-2 inh	MEKK2 WT-MEK5	MEKK2 mut-MEK5	MEKK2wt confirm	MEKK2mut confirm	MEKK3-MEK5 inh
Cc1ccc(S(=O)(=O)N(CC(=O)N/N=C/c2ccco2)c2cc(Cl)cc(Cl)c2)cc1	-5	128*	-4	104	0	96	-8	105
Cc1ccc(Sc2ccc(CN3CCCC3)cc2[N+](=O)[O-])cc1	0	98	-2	134	12	.	.	.
CN1C(C(=O)NCc2cccc(C(F)(F)F)c2)CC2Cn3c(nc4ccccc43)C21 (stereo not drawn)	.	51*[inhibitor]	.	96	-5	100	-4	98
S=C(NC1CCCCC1)N1CCN(Cc2ccccc2)CC1	-3	143*	-3	105	2	109	4	104
Cc1oc(-c2ccccc2F)nc1CS(=O)(=O)CC(=O)NCCCN1CCc2ccccc2C1	-3	113	-5	149*	21	132	11	105
O=C(NNC(=O)c1cccc(Br)c1)Nc1ccc(Cl)cc1	-3	99	-4	95	-7	.	.	.
CCc1c(C)nc2cc(-c3ccc(OC)c(OC)c3)nn2c1N1CCCC1	-1	2.0*[inhibitor]	2	-1.0*[inhibitor]	-28	106	0	109
CC(C)COCC(CN(Cc1ccccc1)c1ccccc1)N1CCCC1 (stereo not drawn)	0	96	-1	146*!	-23	137	20	104
Cc1ccc(C#N)c(SCc2ccccc2F)n1	0	49*[inhibitor]	-1	59	-14	104	0	102
CC(C)(C)NCC1(CO)SC(N)=NC1=O (stereo not drawn)	-2	92	-3	96	-2	.	.	.
COc1ccc(OC)c(C(C(=O)NCc2ccco2)N(C(=O)Cn2nnc3ccccc32)C(C)C)c1 (stereo not drawn)	-1	100	0	102	8	.	.	.
COc1ccc(CCNC(=O)CN(c2ccccc2OC)S(C)(=O)=O)cc1OC	-3	99	-5	103	2	.	.	.
O=C1CC(c2ccco2)CC2=C1C(c1ccccc1)n1nc(C(F)(F)F)nc1N2 (stereo not drawn)	-3	106	-2	105	7	.	.	.
CCCCNS(=O)(=O)c1ccc2nc(-c3cccnc3)cc(C(=O)NCCCN(CC)CC)c2c1	-3	74	1	87	-9	.	.	.
C=CCn1c(SCC(=O)Nc2sc(C)c(C)c2C(=O)OCC)nnc1-c1sc(N)nc1C	-1	100	-1	99	14	.	.	.
CC1CCCCN1CCCNC(=O)c1c(O)nc2ccccn2c1=O (stereo not drawn)	-1	103	-1	104	2	.	.	.
